“Also recorded” adds a separate entry of the source. Like-named read-outs stand apart in the source and are kept apart here.
Experiments:
[1] = tested on: peripheral blood mononuclear cells; assay: Autophagic vacuole; assay type: in vivo, human; conditions: after 2 wk run-in of HCQ; baseline 2.19
[2] = tested on: peripheral blood mononuclear cells; assay: PK-PD CART analysis of HCQ peak concentration versus AV accumulation in PBMC; assay type: in vivo, human
In short: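 Exploratory classification and regression trees analysis used 26 patients with complete PK and PD data. The target was change in PBMC AV count from baseline to 2 wk. Predictors were Cmin, Cmax and AUC, taken from model-simulated individual blood profiles. The PK-PD relationship was also examined after 4 wk of combined therapy. The Cmax threshold was tested by Kruskal-Wallis (medians) and Kolmogorov-Smirnov two-sample tests.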

glioma = conditions: cited from earlier work
[3] = tested on: patients with advanced solid tumors; assay type: in vivo, human
In short: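 Open-label single-institution 3 + 3 escalation of the oral test compound only, starting at 200 mg daily, split twice daily about 12 h apart above 200 mg, up to 1200 mg. A 14 d monotherapy run-in preceded an oral alkylating agent at 150 mg/m2 daily for 7 of 14 d, in 28 d cycles. DLT was any at least possibly related grade ≥ 3 event in the first 6 wk. MTD was ≤ 1/6 patients with DLT.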

[4] = Population pharmacokinetics of HCQ in whole blood; assay type: in vivo, human; conditions: for Vd/F: human, oral, Vc/F, apparent central volume of distribution
In short: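 Whole blood was sampled in sodium heparin pre-dose and at 2, 4, 8 and 12 wk and 6 mo, then stored at −70 °C. Samples were assayed in duplicate by HPLC-MS/MS with a deuterated internal standard against a 1/x-weighted linear curve (1–5000 ng/mL; LLOQ 1.0 ng/mL). One- and two-compartment first-order models were fitted by nonlinear mixed-effects (Lindstrom-Bates) with log-normal inter-individual variability. Precision came from 1000 bootstrap runs, and individual parameters were used for profile simulations.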

[5] = tested on: patients with advanced solid tumors; assay: Treatment-related adverse events by grade; assay type: in vivo, human
In short: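 Patients who took at least one dose of the oral test compound, given with a dose-intense oral alkylating agent, were evaluable for toxicity. Adverse events were graded by NCI Common Toxicity Criteria v3.0, and haematological toxicities were attributed to the alkylating agent. Complete blood counts were done weekly for the first 6 wk and biweekly thereafter. Treatment ran in 28 d cycles.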

[6] = population PK, 1000 bootstrap runs
[7] = population PK, whole blood, 35 patients

CCN(CCO)CCCC(C)Nc1ccnc2cc(Cl)ccc12 (centres unmarked) [HCQ, hydroxychloroquine]
Mean AV count per cell in PBMC [1]: 2.45 | Threshold HCQ Cmax that correlated with AV accumulation (CART) ([2]; after 2 wk of single agent HCQ, 26 patients): 1554 ng/mL | Threshold HCQ Cmax for AV change (CART) ([2]; baseline to 4 wk of combined therapy (TMZ + HCQ), 21 patients): 856 ng/mL | Median AV change from baseline to 2 wk ([2]; patients with Cmax above 1554 ng/mL (n = 18), IQR -0.45, 1.37): 0.89 | Median AV change from baseline to 2 wk ([2]; patients with Cmax below 1554 ng/mL (n = 8), IQR −1.35, 0.03): −0.21 | Myelosuppression (glioma; HCQ 800 mg with TMZ 75 mg/m^2 daily and brain radiation): all experienced grade 4 myelosuppression | Maximal tolerated dose of HCQ (glioma; combined with TMZ 75 mg/m^2 daily for 6 wk with concomitant brain radiation): 600 mg daily | Maximum tolerated dose (MTD) ([3]; HCQ up to 1200 mg/d combined with dose-intense TMZ 150 mg/m^2 daily for 7/14 d): No maximal tolerated dose; also recorded: not reached | Recommended phase II dose (RPTD) ([3]; combined with dose-intense TMZ, dose level 5): 600 mg twice daily | Dose-limiting toxicity ([3]; dose level 1 (HCQ 200 mg/day), three patients): no dose-limiting toxicity (DLT) was observed | Dose-limiting toxicity ([3]; dose level 2 (HCQ 400 mg/day)): no DLT observed | Serious adverse event ([3]; dose level 3 (HCQ 400 mg twice daily), patient on sotalol, within 8 d, attributed to dehydration and not to the study drug): third-degree heart block | Dose-limiting toxicity ([3]; dose level 4 (HCQ 1000 mg/day), none in 3 additional patients): one grade 3 rash | Dose-limiting toxicity ([3]; dose level 5 (HCQ 1200 mg/d), first cycle, none in expanded cohort): one patient experienced grade 3 nausea and vomiting | Vd/F ([4]; whole blood, bootstrap estimate, population PK, 1000 bootstrap runs): 500 L | Vd/F ([4]; whole blood, model estimate, population PK, 35 patients): 486 L | Cl/F, apparent oral clearance, bootstrap estimate [4, 6]: 10.085 L/h | Ka, absorption rate constant, bootstrap estimate [4, 6]: 0.999 h⁻¹ | Vp/F, apparent peripheral volume of distribution, bootstrap estimate [4, 6]: 1400.415 L | Cl/F, apparent oral clearance, model estimate [4, 7]: 9.975 L/h | Ka, absorption rate constant, model estimate [4, 7]: 0.998 h⁻¹ | Vp/F, apparent peripheral volume of distribution, model estimate [4, 7]: 1406.52 L | Time to steady-state HCQ blood concentration, on average ([4]; simulated for individual patients with final PK model, (16 d)): 400 h | Abdominal fullness G1/G2 ([5]; All patients, HCQ with TMZ): 2 (6) No. (%) | Abdominal pain G1/G2 ([5]; All patients, HCQ with TMZ): 2 (6) No. (%) | Anemia G1/G2 ([5]; All patients, HCQ with TMZ): 1 (3) No. (%) | Anemia G3/G4 ([5]; All patients, HCQ with TMZ): 1 (3) No. (%) | Anorexia G1/G2 ([5]; All patients, HCQ with TMZ): 13 (35) No. (%) | Bradycardia G1/G2 ([5]; All patients, HCQ with TMZ): 2 (6) No. (%) | Constipation G1/G2 ([5]; All patients, HCQ with TMZ): 8 (22) No. (%) | Diarrhea G1/G2 ([5]; All patients, HCQ with TMZ): 9 (24) No. (%) | Dizziness G1/G2 ([5]; All patients, HCQ with TMZ): 2 (6) No. (%) | Dyspepsia G1/G2 ([5]; All patients, HCQ with TMZ): 2 (6) No. (%) | Headaches G1/G2 ([5]; All patients, HCQ with TMZ): 3 (8) No. (%) | Hypotension G1/G2 ([5]; All patients, HCQ with TMZ): 3 (8) No. (%) | Leukopenia G3/G4 ([5]; All patients, HCQ with TMZ): 1 (3) No. (%) | Lymphopenia G1/G2 ([5]; All patients, HCQ with TMZ): 5 (14) No. (%) | Lymphopenia G3/G4 ([5]; All patients, HCQ with TMZ): 5 No. (%) | Myalgias G1/G2 ([5]; All patients, HCQ with TMZ): 2 (6) No. (%) | Nausea G1/G2 ([5]; All patients, HCQ with TMZ): 24 (65) No. (%) | Nausea G3/G4 ([5]; All patients, HCQ with TMZ): 1 (3) No. (%) | Neutropenia G3/G4 ([5]; All patients, HCQ with TMZ): 2 (6) No. (%) | Pruritus G1/G2 ([5]; All patients, HCQ with TMZ): 4 (12) No. (%) | Rash G1/G2 ([5]; All patients, HCQ with TMZ): 3 (8) No. (%) | Rash G3/G4 ([5]; All patients, HCQ with TMZ): 1 (3) No. (%) | Taste change G1/G2 ([5]; All patients, HCQ with TMZ): 2 (6) No. (%) | Thrombocytopenia G1/G2 ([5]; All patients, HCQ with TMZ): 5 (14) No. (%) | Thrombocytopenia G3/G4 ([5]; All patients, HCQ with TMZ): 2 (6) No. (%) | Vomiting G3/G4 ([5]; All patients, HCQ with TMZ): 1 (3) No. (%) | Abdominal fullness G1/G2 ([5]; HCQ 200 mg (n = 3) with TMZ): 1 (33) No. (%) | Anorexia G1/G2 ([5]; HCQ 200 mg (n = 3) with TMZ): 1 (33) No. (%) | Constipation G1/G2 ([5]; HCQ 200 mg (n = 3) with TMZ): 1 (33) No. (%) | Fatigue G1/G2 ([5]; HCQ 200 mg (n = 3) with TMZ): 1 (33) No. (%) | Lymphopenia G1/G2 ([5]; HCQ 200 mg (n = 3) with TMZ): 1 (33) No. (%) | Lymphopenia G3/G4 ([5]; HCQ 200 mg (n = 3) with TMZ): 1 (33) No. (%) | Nausea G1/G2 ([5]; HCQ 200 mg (n = 3) with TMZ): 1 (33) No. (%) | Vomiting G1/G2 ([5]; HCQ 200 mg (n = 3) with TMZ): 1 (33) No. (%) | Abdominal fullness G1/G2 ([5]; HCQ 400 mg (n = 4) with TMZ): 1 (25) No. (%) | Anorexia G1/G2 ([5]; HCQ 400 mg (n = 4) with TMZ): 1 (25) No. (%)

From publication PMC4203514 (Autophagy, 2014)
